Hits are enriched below; roughly 12% of the tested compounds scored in any of these assays.
Wee1 degr inh: Wee1 degradation inhibitors, primary screen, cell-based, HeLa, Wee1K328M-luciferase, luminescence; Wee1-like protein kinase (Homo sapiens), P30291; HeLa Luc-Wee1K328M stability; 100% = proteasome inhibitor MG132 effect; reporter increase, % at 5 µM; 1.2% of 220,000 active;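 active = activation above the mean of all tested compounds plus 3 SD, set per screening run, cut at about 8.8% in these data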;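 note: cells exposed to compound for 20 h before luminescence read; 0% = DMSO alone and 100% = MG132 at 30 µM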
PKD1 inh: inhibitors of human PKD1 kinase, biochemical, fluorescence polarization; Serine/threonine-protein kinase D1 (Homo sapiens), Q15139; PKD1 kinase fluorescence polarization assay; inhibition, % (concentration not given with the values); 0.056% of 200,000 active; AID 797, 2007
Arbovirus anti: antivirals against arbovirus infection, primary screen, cell-based, full library, 10K replicate subset. inhibition, % at 10 µM. arbovirus infection cell-based antiviral screen. 0.37% of 200,000 active; in the data active = inhibition above about 30%
CHOP inh: inhibitors of CHOP promoter induction, primary screen, cell-based, unfolded protein response, luciferase reporter | 3.8% of 220,000 active | inhibition, % at 10 µM | CHO-K1 CHOP-promoter luciferase, tunicamycin-induced, 15-18 h;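 active = compounds that reduced the stress-induced luciferase reporter signal by more than about 70% of percent inhibition, limit read from the data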;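 note: 0% = tunicamycin plus vehicle and 100% = wells without tunicamycin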
Lmaj promast: Leishmania major promastigote growth inhibition, primary screen; Leishmania major promastigotes, resazurin fluorescence viability; AID 1063, 2008; 9% of 200,000 active; inhibition, % at 10 µM;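 note: promastigotes grown with compound for 44 hours at 28 °C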
Rad51 HR inh: human RAD51 strand exchange inhibitors, primary screen, biochemical, fluorescence. DNA repair protein RAD51 homolog 1 (Homo sapiens), Q06609. hRad51 DNA strand exchange, fluorescence dequenching. AID 1385, 2008. inhibition, % at 10 µM. 0.085% of 200,000 active;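 active = inhibition above 40% at the single screening dose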;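 note: 0% = DMSO control wells and 100% = blanks with heterologous ssDNA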
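Read-out basis: percent inhibition relative to plate controls and blanks / Assay system: human Rad51 nucleoprotein filaments preassembled on unlabelled ssDNA / Timing: filaments 15 min 37 °C, then compound 30 min / Control set: per-plate controls and blanks / Technique: fluorescence dequenching at 485/520 nm / Compound: 10 µM final, single point / Also added: Fluorescein- and BHQ1-tagged 47-mer duplex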
Starred values were filed as active, the others as inactive; / = no result shown. Cut-off read from the data, not from the text of the source, unless noted: active = inhibition above about 50%; inactive = the rest.

SMILES	Wee1 degr inh	PKD1 inh	Arbovirus anti	CHOP inh	Lmaj promast	Rad51 HR inh
O=C(Nc1nc(-c2ccc(Cl)cc2Cl)cs1)c1ccc(OCC2CCCO2)cc1 (configuration not stated)	-3.1	-3.6	68.1*	51.1	12.2	4.5
C(=C\c1ccccc1)/C=N/N1CCN(Cc2ccccc2)CC1	-0.7	10.0	1.2	14.6	-0.2	2.0
Cc1cc(C)c2c(N)c(C(=O)N/N=C/c3cccs3)sc2n1	4.9	/	/	-15.7	/	-6.1
Cc1cccc(-c2ncc(CN3CCCC(CO)(Cc4ccccc4C)C3)cn2)c1 (configuration not stated)	6.0	-2.6	-16.8	11.0	15.0	-8.9
O=C(NC(=S)Nc1ccc2c(c1)OCCO2)c1cccc(Br)c1	1.8	-5.5	10.2	-23.1	68.1*	-5.7
NC(=O)c1c(NC(=O)C2COc3ccccc3O2)sc2c1CCN(Cc1ccccc1)C2 (configuration not stated)	1.9	2.3	6.4	79.0*	-4.8	-9.0
O=C(CSc1n[nH]c(-c2cccs2)n1)N1CCCc2ccccc21	-2.9	-0.8	2.9	29.6	-0.4	-0.3
O=C(Nc1ccc(Cl)cc1F)C1CC1	2.5	11.2	-4.5	-39.6	-4.3	3.5
Nn1c(SCc2cccc(Br)c2)nnc1-c1cccnc1	-3.5	/	/	-16.5	/	-2.5
CCC(Oc1ccccc1)C(=O)Nc1ccc(-c2nnc(-c3ccco3)o2)cc1 (configuration not stated)	0.8	-2.1	-14.9	-16.5	93.7*	-3.7
Cc1noc(C)c1S(=O)(=O)Nc1ccc(C(=O)N2CCC(C)CC2)cc1	4.3	5.2	2.8	0.6	3.4	/
Cc1ccc(C2(C)NC(=O)N(CC(=O)Nc3ccc(-c4nc5ccc(C)cc5s4)cc3)C2=O)cc1 (configuration not stated)	2.8	/	/	73.4*	/	-5.5
COc1ccc2cc3cc(C(=O)NCc4cccs4)oc3nc2c1	-1.1	-3.3	-26.7	4.9	18.7	-3.4
Cc1cccc(OCC(O)CN2CC3(C)CC2CC(C)(C)C3)c1 (configuration not stated)	-4.0	1.5	-25.8	22.1	-0.1	12.2
COC(=O)c1sc(S(=O)(=O)NC(C)C(=O)O)c(C(=O)OC)c1C (configuration not stated)	0.1	-4.1	3.1	24.7	-1.2	6.5
O=C(CSc1ccc2ccccc2c1)Nc1ccncc1	1.1	-10.4	6.0	24.5	12.1	/
CCN1CCN(c2c(/C=C3\SC(=S)N(Cc4ccco4)C3=O)c(C)c(C#N)c(=O)n2C)CC1	-2.2	/	/	-15.6	/	/
COCC(C)OC(=O)C(C#N)c1nc2ccccc2nc1N1CCN(Cc2ccccc2)CC1 (configuration not stated)	0.5	-0.8	-3.2	44.6	67.2*	-4.9
Clc1cccc(NCc2nnc(SCc3ccccc3Cl)o2)c1	-0.9	-7.1	2.1	67.7	-5.5	/
Cc1ccc(-c2cc3nc(-c4ccccc4)cc(N)n3n2)cc1	0.7	1.1	1.1	77.7*	3.7	-5.4
Cc1cccc2cc(C#N)c(SCCN3CCCCC3)nc12	0.7	-5.1	/	/	99.8*	1.1
CS(=O)(=O)N1CCC(C(=O)Nc2ccc(Cl)c(Cl)c2)CC1	2.1	-4.2	-0.5	11.6	10.7	-0.8
Cc1nnc(SCC(=O)c2ccc(C(C)C)cc2)s1	5.5	6.7	5.2	-11.0	-3.7	/
Cc1ccc([N+](=O)[O-])cc1-c1ccc(/C=N\n2nnnc2N)o1	2.9	-6.3	-4.5	89.6*	51.3*	-2.8
Cc1nc2ccc(NC(=O)N3CCOCC3)cc2s1	10.4*	-2.3	0.2	-10.6	-5.5	1.1
CN(c1ccccc1)S(=O)(=O)c1ccc(C(=O)NCc2ccccn2)cc1	0.1	-1.1	2.1	12.9	13.2	-3.8
C=CCOC(=O)c1cc(-c2ccc(/C=C3\C(=O)NC(=O)C(C#N)=C3C)o2)ccc1Cl	-1.5	3.6	11.7	-0.7	86.1*	/
COc1ccc(NC(=O)CCCn2c(=O)c3sccc3n(Cc3ccccc3C)c2=O)cc1	3.1	-14.1	12.3	22.3	89.3*	7.6
CCN(C(=S)NC(=O)c1ccccc1Br)C1CCCCC1	2.1	10.6	-8.9	-11.6	-4.7	/
